From PubChem BioAssay
Hits are enriched below; roughly 2.2% of the tested compounds scored in any of these assays.
INS promoter inh – TRM-6 insulin promoter activity inhibition. TRM-6 cells (human fetal islet line), insulin promoter-eGFP reporter, imaging; reporter expression induced with tamoxifen. inhibition, % at 2 µM. 0.9% of 130,000 active. AID 1273;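 active = inhibition above the mean plus 3 SD, with well images judged a real hit on visual review, cut at about 60% in these data, passing the limit was not always enough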
RBBP9 inhibitor – inhibitors of human serine hydrolase RBBP9; 0.2% of 220,000 active; recombinant RBBP9, FP-Rh probe fluorescence polarization; inhibition, % at 7.94 µM; O75884;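 active = inhibition above the campaign mean of all tested compounds plus 3 SD, cut at about 14% in these data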;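 also: plate controls were DMSO wells with RBBP9 for no effect and wells lacking RBBP9 protein for full effect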
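System: RBBP9 protein | Quantity: 2.5 µM RBBP9 dispensing solution, before mixing | Reagent: FP-Rh probe, 375 nM dispensing solution | Timing: Enzyme-compound preincubation 30 min, then probe labeling 45 min, 25 °C | Measured by: Fluorescence polarization | Read-out: % inhibition | Replication: One well per compound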
Hsp70 act – switches on Hsp70 transcription. activation, % at 10 µM. HeLa Hsp70 promoter luciferase reporter, luminescence; scaled: vehicle 0, proteasome-inhibitor control 100%. 0.04% of 200,000 active;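 active = activation above the mean across all tested compounds plus 3 SD, cutoff set per campaign, cut at about 5.5% in these data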;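 also: 100% = MG132 at 30 µM as the positive control and 0% = DMSO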
Insulin prom up – MIN6 insulin promoter up-regulation | z-score at 5 µM | 0.3% of 190,000 active | MIN6 insulin promoter-GFP reporter, high-content imaging; active compounds read high | AID 1625;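 active = z-score above 3 at 5 µM with at least 500 cells counted in the well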
MDM2 E3 inh – inhibitors of human Mdm2 E3 ubiquitin ligase. cell-based MDM2 ubiquitination luciferase reporter, 2 h; 0 = plate control, 100 = twice control, blank-subtracted. Q00987. AID 1230. 0.11% of 210,000 active. signal enhancement, % at 5 µM;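 active = signal enhancement of 30% or more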;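 also: luminescence tracks abundance of the self-degrading MDM2-luciferase fusion protein; higher signal means inhibition of MDM2 E3 ligase activity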
Target sequence (Q00987 whole entry, looked up, the tested form may be a part): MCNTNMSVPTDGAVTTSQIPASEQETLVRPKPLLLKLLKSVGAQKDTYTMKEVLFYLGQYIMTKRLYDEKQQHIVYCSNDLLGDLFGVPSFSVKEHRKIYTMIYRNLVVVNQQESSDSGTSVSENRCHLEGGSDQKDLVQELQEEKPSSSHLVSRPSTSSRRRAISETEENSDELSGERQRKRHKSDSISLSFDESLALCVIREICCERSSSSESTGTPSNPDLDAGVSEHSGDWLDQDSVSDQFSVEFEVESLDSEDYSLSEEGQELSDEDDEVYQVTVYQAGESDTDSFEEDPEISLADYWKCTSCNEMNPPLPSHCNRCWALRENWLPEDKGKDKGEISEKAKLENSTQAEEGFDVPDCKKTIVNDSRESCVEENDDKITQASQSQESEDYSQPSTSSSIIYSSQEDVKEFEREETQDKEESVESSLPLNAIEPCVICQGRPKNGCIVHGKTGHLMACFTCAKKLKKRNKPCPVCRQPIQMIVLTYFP
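system = mammalian cells stably expressing self-ubiquitinating, self-degrading MDM2 E3–luciferase fusion | quantity = 2000 cells per well seeded | incubation = 4 h cell settling then 2 h compound exposure, 37 °C | signal = SteadyLite luminescence, 15 min reagent step | benchmarks = plate control and blank wells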
Wee1 stabilizer – human Wee1 degradation inhibition, primary screen. reporter increase, % at 5 µM. 1.2% of 220,000 active. HeLa Luc-Wee1K328M stability, luciferase luminescence; 100% = proteasome inhibitor MG132 effect. AID 1321. P30291;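 active = activation above the mean of all tested compounds plus 3 SD, set per screening run, cut at about 8.8% in these data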;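 also: cells exposed to compound for 20 h before luminescence read; 0% = DMSO alone and 100% = MG132 at 30 µM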
Active calls of the source: *; i = inactive; ? = inconclusive; nt = not tested or not shown.

SMILES	INS promoter inh	RBBP9 inhibitor	Hsp70 act	Insulin prom up	MDM2 E3 inh	Wee1 stabilizer
O=Cc1cn[nH]c1-c1ccccc1	nt	-5	0	-0.41	-2	-3
Brc1ccc(C=Nc2ccc(Nc3ccccc3)cc2)s1	27	-3	0	2	12	0
CC1CCCC(C)N1C(=O)COc1ccc(C(=O)Nc2ccccc2N2CCOCC2)cc1 (stereo not given)	nt	-4	0	-0.27	-28	1
Oc1ccc2oc3c(c2c1C=NCc1ccncc1)CCCC3	nt	-15	nt	-0.03	1	25*
CC1OC23CCCCC2C(C#N)(C(=N)O3)C1(C#N)C#N (stereo not given)	77*	9	0	0.76	-6	2
O=C(C1CCCN(S(=O)(=O)c2cnc[nH]2)C1)N1CC(=O)N(CCc2ccccc2)C(=O)C1 (stereo not given)	nt	-2	0	1.1	-33	1
Cc1ccc(Cn2nc(C)c3cc(C(=O)OCC(N)=O)sc32)cc1	6	-7	0	nt	-11	9.8*
COc1ccc(/C=C/C(=O)c2ccc3c(c2)OCO3)c(OC)c1	17	-7	0	-0.13	-8	29*
COc1ccc2[nH]c3c(N4CCc5ccccc5C4)ncnc3c2c1	nt	-6	nt	nt	-16	9.7*
O=C(Cn1nc(-c2ccccc2)c2ccccc2c1=O)Nc1cccnc1	77*	-1	0	-0.24	-11	1
COc1ccc(NC(=O)Cn2c(=O)sc3ccccc32)cc1	-54	-8	0	1.7	-10	0
O=[N+]([O-])c1ccc(-c2nnc(CNC3CCCC3)o2)cc1	18	-2	0	0.21	-28	1
Cc1nc(S(=O)(=O)Cc2ccccc2Cl)nc2c1CCC2	73*	-1	0	0.71	-1	-1
Cc1ccc(O)c(NC(=O)CCC2CCCCC2)c1	-123	-4	1	2	-11	9.1*
CC(=O)c1ccc(Nc2nc(=O)c3cccnc3s2)cc1	79*	-2	0	0.24	-6	1
O=C(NN=C1CCCC1)c1cccs1	0	-1	0	nt	-2	5
Cc1cc(C)c2c(N)c(C(=O)N/N=C/c3cccnc3)sc2n1	nt	-5	nt	-0.08	0	9.5*
Cc1c(C(=O)Nc2ccccc2[N+](=O)[O-])csc1-c1ccccc1	nt	-10	0	-0.85	-9	0
CCOC(=O)c1c(CC(C)C)csc1NC(=O)COC(=O)c1cc(OC)c(OC)cc1[N+](=O)[O-]	nt	6	0	-1.6	-11	-1
CCN(CC(=O)Nc1ccc2c(c1)OCO2)Cc1nc2ccccc2c(=O)[nH]1	nt	-8	0	-2	7	-1
O=C(NC1CC1)c1sc2cc([N+](=O)[O-])ccc2c1Cl	45	-2	0	0.58	0	1
COC(=O)c1cc(COc2ccc3c4c(c(=O)oc3c2)CCC4)c(C)o1	-41	8	-1	nt	-9	2
O=C1CN(c2nc3ccccc3n3cnnc23)CC(=O)N1CCc1ccccc1	nt	-1	0	1.4	-8	-2
O=[N+]([O-])c1cccc(/C=N/Nc2nc(N3CCCCC3)nc(N3CCCCC3)n2)c1	71*	-1	0	0.02	-15	6
COc1ccc(S(=O)(=O)NN(C)c2ncc(C(F)(F)F)cc2Cl)cc1	-15	1	0	0.04	36*	-4
SMILES	INS promoter inh	RBBP9 inhibitor	Hsp70 act	Insulin prom up	MDM2 E3 inh	Wee1 stabilizer
Cc1ccc(N2CC(O)=C(c3ccccc3)C2=N)cc1	73*	5	0	-0.86	-18	2
O=C(Nc1ccc(C(=O)O)cc1)/C(=C\c1ccc2c(c1)OCO2)NC(=O)c1ccccc1	80*	0	0	0.08	-12	-1
CCOc1ccc2oc(-c3ccccc3)c(C(=O)N3CCN(CCO)CC3)c2c1	-170	1	0	-0.33	10	6
Oc1ccc2oc3c(c2c1/C=N/n1cnnc1)CCCC3	-30	-11	0	1.2	-14	-2
Fc1ccc(-c2nc(-c3cccs3)no2)cc1	nt	-14	nt	0.14	-16	15*
CC(NS(=O)(=O)c1ccccc1)C1COc2ccccc2O1 (stereo not given)	38	0	0	-0.67	4	13*
COc1ccc(OC)c(C(c2nnnn2C2CCCC2)N2CCN(c3ccc(F)cc3)CC2)c1 (stereo not given)	nt	-8	0	-0.96	-11	-3
COc1ccccc1NC(=O)c1ccc(NC(=O)CN2C(=O)CN(C)C2=O)cc1	nt	1	0	-0.71	-10	-3
Cc1ccccc1NC(=O)Cn1c(CCC(=O)O)ccc1-c1cccs1	nt	-2	0	-0.08	-14	-2
CC(C)NC(=O)/C(C#N)=C\c1ccc(N(C)C)o1	i	-2	0	12*	4	0
CC(=O)c1ccc(N2C(=O)C3C(C2=O)C(C(=O)c2ccc(Cl)cc2)N2CCCC32)cc1 (stereo not given)	19	-4	0	-1.5	-25	11*
COC(=O)c1cc(NC(=O)Cc2ccc(OC)cc2)cc(C(=O)OC)c1	-14	-1	0	0.66	-14	2
Cc1cc(C)nc(NS(=O)(=O)c2ccc(N/C=C\C(=O)c3ccc(Cl)cc3)cc2)n1	70*	-1	0	-0.38	0	-2
Cn1cc(/C=C2\SC(=S)N(NC(=O)c3ccccc3)C2=O)c2ccccc21	-12	-4	0	nt	5	0
CCN(CC)c1ccc2cc(-c3nnc(-c4ccncc4)o3)c(=O)oc2c1	48	6	0	4.4*	-9	0
COc1cccc(Nc2nc3ccccc3n2C(C)C)c1	62*	-7	0	0.18	3	4
COC(=O)N/N=C/c1cn(Cc2ccccc2F)c2ccccc12	nt	-1	nt	-0.24	11	2
Cc1cc(C)nc(NC(=O)c2cccc(Cl)c2)n1	-89	-4	0	0.26	-1	0
CC1(C)CC(=O)CC(=O)/C1=N\Nc1c(Cl)cc(Cl)cc1Cl	nt	-9	0	-0.07	-10	-1
COC(=O)c1ccc(NC(=O)CSCc2ccccc2C)cc1	20	-15	0	-0.61	21	0
CCCc1c(C)[nH]c2ccc(NC(C)=O)cc2c1=O	20	4	0	nt	-7	8.9*
Cc1ccc(NS(=O)(=O)c2ccc3[nH]c(=O)sc3c2)cc1	nt	2	0	-0.26	-8	1
O=C(O)c1ccc(C(=O)c2ccc3c(c2)C(=O)N(CC2CCCO2)C3=O)cc1 (stereo not given)	43	-5	0	0.11	-2	10*
COc1cc(/C=C2\CC/C(=C\c3cc(OC)c(O)c(OC)c3)C2=O)cc(OC)c1O	8	19*	0	?	-8	3
